Screening results as filed in PubChem BioAssay.
KCNQ1 block – inhibitors of human KCNQ1 potassium channel; CHO-K1 KCNQ1, FluxOR thallium flux fluorescence; active compounds read high; B-score at 10 µM; 1.3% of 310,000 active; AID 2642;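 active = compounds whose thallium flux B-score, printed positive for inhibition, exceeds three library SD while starting fluorescence stays within three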;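 note: channel opened by potassium depolarization with thallium stimulus after 20 min compound exposure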
hERG protect – shields human hERG channel from block by proarrhythmic agents | Q12809 | CHO-hERG, FluxOR thallium flux, dofetilide IC70 present | activation (rescue from dofetilide block), less the hit threshold, % at 10 µM | 0.51% of 310,000 active | AID 1511;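 active = activation above the mean of controls blocked by dofetilide plus 5 SD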;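 note: thallium influx through hERG after potassium depolarization seen as dye fluorescence rise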
KCNK9 block – human KCNK9 channel inhibition. AID 488922. B-score at 10 µM. Q9NPC2. HEK293 KCNK9, FluxOR thallium flux fluorescence; active compounds read low. 1.2% of 310,000 active;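 active = ratio B-score over 3 SD below the library mean, with starting fluorescence within 5 SD of its mean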;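 note: negative B-score means less thallium flux so channel inhibition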
KCNK3 inh – human KCNK3 channel inhibition, primary screen; CHO-KCNK3 thallium flux, FluxOR fluorescence; active compounds read low; 0.84% of 340,000 active; B-score at 10 µM; AID 602410;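 active = B-score under library mean minus 4 SD, starting fluorescence ratio at most library mean plus 5 SD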;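 note: more negative B-score means stronger inhibition of thallium flux through KCNK3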
KCNQ1 pot – potentiators or activators of human KCNQ1 potassium channel. CHO-K1 KCNQ1, thallium flux FluxOR fluorescence; active compounds read high. B-score at 10 µM. 0.35% of 310,000 active. AID 2648;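 active = fluorescence ratio B-score, a plate-corrected score, at least three library SD, with initial intensity B-score within 5 SD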
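Schedule – 37 °C overnight plating, 90-min dark dye load, 20-min compound pretreatment · System – stable KCNQ1 CHO-K1 line · Probe or stimulus – thallium- and potassium-containing depolarizing buffer · Measured by – kinetic FluxOR fluorescence, 10 s baseline plus 110 s post-stimulus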
KCNK9 inh conf – confirmation of human KCNK9 potassium channel inhibitors. 43% of 4,900 active. inhibition, % at 10 µM. AID 492992. HEK293 KCNK9 cells, FluxOR thallium flux fluorescence. shares compounds with KCNK9 block;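 active = thallium signal inhibited by more than 5 SD of the compound-free buffer control wells, on both duplicate plates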;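 note: 0% = assay buffer control wells without compound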
Kir2-1 spec – tests whether KCNK9 modulators also affect mouse Kir2.1 | shares compounds with KCNK9 block | Kir2.1 cells, FluxOR thallium flux fluorescence | inhibition, % at 10 µM | 4% of 4,900 active | AID 492993;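 active = thallium signal drop more than 5 SD beyond the mean of the no-compound control wells, seen in both duplicate plates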;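 note: signal is fluorescence rise after thallium addition divided by baseline fluorescence; plate controls were assay buffer only for no effect and full block by chlorpromazine control for full effect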
Target sequence (P35561 whole entry, looked up): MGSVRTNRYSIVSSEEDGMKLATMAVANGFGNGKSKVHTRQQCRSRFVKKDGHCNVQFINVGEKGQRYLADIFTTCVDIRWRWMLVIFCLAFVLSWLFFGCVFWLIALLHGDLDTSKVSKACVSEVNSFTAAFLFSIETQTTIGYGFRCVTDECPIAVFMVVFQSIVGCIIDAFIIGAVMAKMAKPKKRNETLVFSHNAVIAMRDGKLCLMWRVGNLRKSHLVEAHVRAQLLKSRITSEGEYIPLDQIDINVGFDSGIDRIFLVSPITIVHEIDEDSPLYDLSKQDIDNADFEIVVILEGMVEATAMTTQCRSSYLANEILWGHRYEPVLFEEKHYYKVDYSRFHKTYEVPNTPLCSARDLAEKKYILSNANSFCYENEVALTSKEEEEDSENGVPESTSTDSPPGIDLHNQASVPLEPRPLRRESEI
HEK293 Tl ctr – non-induced cell nonspecific activity of KCNK9 modulators; shares compounds with KCNK9 block; non-induced KCNK9-HEK293, FluxOR thallium flux; inhibition, % at 10 µM; 40% of 4,900 active; AID 492997;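 active = thallium signal drop beyond 5 SD of the untreated control mean, on both duplicate plates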;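 note: plate controls were buffer only IC0 wells for no effect and SID17386958 at its maximal inhibitory level for full effect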
The depositor's hits bear a star; i = inactive; . = not tested or not shown. Rows were chosen to be rich in hits. Some 3.1% of all compounds tested hit in one or more screens of this group.

SMILES	KCNQ1 block	hERG protect	KCNK9 block	KCNK3 inh	KCNQ1 pot	KCNK9 inh conf	Kir2-1 spec	HEK293 Tl ctr
O=C(c1ccc(CSc2nc3ccncc3[nH]2)cc1)N1CCCCCC1	i	-11.8	i	i	i	.	.	.
COc1cccc(CN(C)C(c2ccccc2)c2ccccc2)c1OC	i	-11.1	-8.22*	i	i	i	i	i
CN(CC(=O)Nc1c(Cl)cccc1Cl)C(=O)c1cc2ccccc2cc1O	i	-2.3	i	i	i	.	.	.
CCN(CC)c1ccc(S(=O)(=O)N2CCOCC2)cc1NC(=O)CN1CCc2ccccc2C1	i	-3.4	-10.4*	i	i	51.0%*	i	i
Cc1ccc(SCC(=O)N2CCN(S(=O)(=O)c3cccs3)CC2)cc1	.	.	.	i	.	.	.	.
O=Nc1c(O)n(Cc2cccc(Cl)c2)c2ccccc12	i	-17.9	i	i	i	.	.	.
CCOC(=O)C(NC(=O)c1ccccc1Cl)(Nc1ccc(C)c(C)c1)C(F)(F)F (configuration not stated)	i	-9.7	i	i	i	.	.	.
COc1ccc(OC)c(C(c2nnnn2C2CCCC2)N2CCN(c3ccc(F)cc3)CC2)c1 (configuration not stated)	6*	-1.7	-14.6*	i	i	51.5%*	i	44.0%*
Cc1ccc(S(=O)(=O)NCC(=O)OCC(=O)N(C)C2CCS(=O)(=O)C2)cc1 (configuration not stated)	i	-4.9	i	i	i	.	.	.
COc1ccc(S(=O)(=O)NCc2ccc(C(=O)N3CCN(Cc4ccccc4)CC3)cc2)cc1	i	-6.7	i	i	i	.	.	.
COc1ccc([C@@H]2CC=C(C(=O)O)[C@H](c3ccccc3F)N2S(=O)(=O)c2ccccc2C)cc1	.	.	.	i	.	.	.	.
Cc1ccc(-n2ncc(C(=O)Nc3cc(Cl)ccc3Cl)c2C2CCNCC2)cc1	i	-4.5	i	i	i	.	.	.
Cc1cc(C)cc(NC(=O)C(NCC2CCCO2)c2ccccc2)c1 (configuration not stated)	i	-6.5	i	i	i	.	.	.
CC1CCCC(NC(=O)C2CCN(S(=O)(=O)c3cccc4nonc34)CC2)C1C (configuration not stated)	i	-7.4	i	i	i	.	.	.
Cn1c2ccccc2c(=O)c2ccc(-c3ccc4c(c3)OCO4)cc21	i	-17.1	-8.9*	i	i	64.5%*	i	i
O=[N+]([O-])c1cccc(-c2nc3ccccc3s/c2=N/O)c1	i	-18.2	-8.8*	i	i	29.5%*	i	37.5%*
Cc1ccccc1C(=O)NC1CCN(CC(=O)Nc2ccccc2Cl)CC1	i	-5.9	i	i	i	.	.	.
CC1CCCN(CCCNC(=O)C2CC(=O)N(CCc3ccccc3)C2)C1 (configuration not stated)	i	-4.5	i	i	i	.	.	.
CCOc1ccc(NS(=O)(=O)c2ccc(C(=O)N3CCCC(C)C3)cc2)cc1 (configuration not stated)	i	-13.7	i	i	i	i	i	i
CC1CCc2c(sc(NC(=O)c3ccc(Cn4cc([N+](=O)[O-])cn4)o3)c2C#N)C1 (configuration not stated)	i	-9.6	-15.7*	i	i	45.5%*	i	29.5%*
CCC1C(=NO)C(CC)C(c2ccccc2)NC1c1ccccc1 (configuration not stated)	i	-11.1	i	i	i	i	i	i
Cc1ccc(S(=O)(=O)c2cc3c(=O)n4ccccc4nc3n(C3CCCCC3)c2=N)cc1	i	-9.5	i	i	i	.	.	.
COc1ccc(-c2cc(=O)oc3cc(OCC(=O)Nc4ccc(CCO)cc4)ccc23)cc1	i	-8.9	i	i	i	.	.	.
CC/C(C)=N\Nc1nc(-c2cc3cc(OC)ccc3oc2=O)cs1	i	-8.7	i	i	i	i	i	i
